Experimental data published in the RNAGym collection of RNA variant scans (doi:10.1101/gad.245936.114).
Variants at the floor of the assay were thinned out.

B1: tRNA (parent)
chain: CUCUCGGUAGCCAAGUUGGUUUAAGGCGCAAGACUUUAAUUUAUCACUACGAAAUCUUGAGAUCGGGCGUUCGACUCGCCCCCGGGAGAUUUUUUCCUCGAGCAA

Variants of: B1
Assay: nonsense suppression (GFP-seq) (ratio to wild type); higher = more function; SUP4oc tRNA, yeast GFP reporter sort-seq
Outline: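 Raffinose/galactose medium with 80 mg/L adenine was used to grow yeast carrying genome-integrated tRNA variants (~3% random-mutation library), RFP, and a galactose-driven GFP ochre reporter. Cells went into GFP/RFP bins, which were Illumina-sequenced, and variants with ≥100 reads and ≥30 cells were scored. Nonsense suppression (GFPSEQ) is the per-bin median GFP/RFP weighted by estimated cell share and expressed relative to the unmutated parent tRNA.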

First: U16G C83U
Second: A13U C27U
The nonsense suppression of the first is higher: 0.223 for the first, 0.209 for the second.

G15A G59C A87C and A14G U17A G59U cannot be ordered by nonsense suppression: at most 0.026 for the first, at most 0.026 for the second.

Going from A14U C27A G78C A87C to G15A G78A, the nonsense suppression rises from at most 0.026 to 0.0278.

Compared with G15U C29U, A13U U22G is higher in nonsense suppression: at most 0.026 for the first, 1.06 for the second.

Compared with A13C U21C, A13C U21A is higher in nonsense suppression: 1.17 for the first, 1.19 for the second.

Going from U16G A31G to G15C C56A, the nonsense suppression falls from 1.15 to at most 0.026.

Going from U16C A60G G86C to A13U G65U, the nonsense suppression rises from at most 0.026 to 0.0575.

Going from A13U G65A to A14G G61C, the nonsense suppression rises from at most 0.026 to 0.0278.

First: A13G C56G U71G
Second: G15A C68U
The nonsense suppression of the first is lower: at most 0.026 for the first, 0.0272 for the second.

G15U G18A U58C G85U and A13G G67C C83G cannot be ordered by nonsense suppression: at most 0.026 for the first, at most 0.026 for the second.

Going from G15A A31G to G15A C75A, the nonsense suppression rises from 0.0274 to 0.854.

First: A13C U55C
Second: G15U U16A G59C G66C U70A C82G
The nonsense suppression of the first is higher: 0.827 for the first, at most 0.026 for the second.

U16C C82G and G15U U71A C82G cannot be ordered by nonsense suppression: at most 0.026 for the first, at most 0.026 for the second.

A13U A14C U35A A60C C72U and A14G G19U A23G A30G C75U C82U cannot be ordered by nonsense suppression: at most 0.026 for the first, at most 0.026 for the second.

First: A14U G25U A30C G65C
Second: U16C G61U G73A
The nonsense suppression of the first is lower: at most 0.026 for the first, 0.438 for the second.

First: A13G
Second: A13U
The nonsense suppression of the first is lower: 0.191 for the first, 1.03 for the second.

A14U G84A and A14G U17A G25A C29U U63G cannot be ordered by nonsense suppression: at most 0.026 for the first, at most 0.026 for the second.

A14C U16C G19A A23U C29U A30G C72G C82A and A14U G15C A60C C79U cannot be ordered by nonsense suppression: at most 0.026 for the first, at most 0.026 for the second.

A14G A30C G61C A74U and U16G C56A U58G A60C cannot be ordered by nonsense suppression: at most 0.026 for the first, at most 0.026 for the second.

Compared with G15U C68U G78C C82G G84A, A13C U17G C82U is higher in nonsense suppression: at most 0.026 for the first, 0.142 for the second.

First: A13G U17C A23C C75A G88A
Second: G15C C34A C82G
The nonsense suppression of the first is lower: at most 0.026 for the first, 0.816 for the second.

Compared with A13U U16G A33U, A14C C68G is lower in nonsense suppression: 0.0384 for the first, at most 0.026 for the second.

G15C G69U G73C and U16G G28U U35G G59A G85A cannot be ordered by nonsense suppression: at most 0.026 for the first, at most 0.026 for the second.

Going from U16G G78C to U16C C81G, the nonsense suppression falls from 0.113 to at most 0.026.

Compared with U16C C81U, G15A U21C C82A is lower in nonsense suppression: 1.16 for the first, at most 0.026 for the second.

U16G G25C U55G and A14C C56A C81G cannot be ordered by nonsense suppression: at most 0.026 for the first, at most 0.026 for the second.

Compared with A13U A30U, U16C A30G is higher in nonsense suppression: 0.0763 for the first, 1.17 for the second.

Going from U16A U76C to G15A G26U, the nonsense suppression falls from 1.19 to at most 0.026.

First: A13C U35G U57C
Second: A13U C79U
The nonsense suppression of the first is lower: at most 0.026 for the first, 0.175 for the second.

Going from A14C G59C G85A to U16C C29U, the nonsense suppression rises from at most 0.026 to 1.11.

Compared with A14U A54C C68A G73C G84A, A13U C81A is lower in nonsense suppression: 0.202 for the first, at most 0.026 for the second.

Going from A13U C81G to U16A G59A, the nonsense suppression rises from 0.0578 to 0.32.

First: G15C G26U U57C G78C
Second: U16A G73A
The nonsense suppression of the first is lower: at most 0.026 for the first, 0.63 for the second.

First: U16A U20G
Second: U16A U20C
The nonsense suppression of the first is higher: 1.11 for the first, 0.193 for the second.

Going from U16A U22C to A14C A31U A33U, the nonsense suppression falls from 1.08 to at most 0.026.

U16C G32A G59A C82G and A14U U71A cannot be ordered by nonsense suppression: at most 0.026 for the first, at most 0.026 for the second.

Going from G15C A23G G61A to A13U C64U, the nonsense suppression rises from at most 0.026 to 0.0285.

Going from A13U A74U to A13G U35C U71C, the nonsense suppression falls from 0.051 to at most 0.026.

Going from A13U G32C C56G C75U to G15U U20C, the nonsense suppression falls from 0.912 to 0.0275.

U16C U17C G18A G67A and A14U A60C G66A G67A cannot be ordered by nonsense suppression: at most 0.026 for the first, at most 0.026 for the second.

First: G15A U22C
Second: G15U U55A
The nonsense suppression of the first is higher: 0.147 for the first, at most 0.026 for the second.

Going from G15A U20G to U16C A54C, the nonsense suppression rises from 0.189 to 1.22.

Going from G15A U16A to A14G U57C U58A, the nonsense suppression falls from 0.0275 to at most 0.026.

A14G G19C C29A C56A G88C and U16G A30C A31G U55A U57A cannot be ordered by nonsense suppression: at most 0.026 for the first, at most 0.026 for the second.

Going from U16C U21C A31U to G15A C81U, the nonsense suppression falls from 0.204 to 0.0386.

A14C U71A and A14U U16C U58A G61U C72U cannot be ordered by nonsense suppression: at most 0.026 for the first, at most 0.026 for the second.

Going from A14U G18C C80U to A13U A33G, the nonsense suppression rises from at most 0.026 to 0.194.

G15A G73C C75G and A14C U16G U55C cannot be ordered by nonsense suppression: at most 0.026 for the first, at most 0.026 for the second.

Going from A13G C64G to U16C U22C G61C, the nonsense suppression rises from at most 0.026 to 0.207.

Going from A13U G15A to A13U C83U, the nonsense suppression rises from 0.046 to 0.157.

First: U16G C79U
Second: A14G G18A U21C A30G A33G C79A C82A A89U
The nonsense suppression of the first is higher: 0.852 for the first, at most 0.026 for the second.

U16A U71G C75G and A14U A24U G26U C29G cannot be ordered by nonsense suppression: at most 0.026 for the first, at most 0.026 for the second.

First: U16C U21G A31G G32C G69A U71C C75A G86A
Second: U16G C29U
The nonsense suppression of the first is lower: at most 0.026 for the first, 1.11 for the second.

First: U16G A24U
Second: U16G U70A C82A
The nonsense suppression of the first is higher: 0.221 for the first, at most 0.026 for the second.

Going from G15A to G15U C68G, the nonsense suppression falls from 0.188 to at most 0.026.

Compared with A14G C29U, A14C C68U G88A is lower in nonsense suppression: 0.0832 for the first, at most 0.026 for the second.

First: A14G G78A
Second: A14U U63A
The nonsense suppression of the first is lower: 0.0272 for the first, 0.0439 for the second.

First: A13G C29A
Second: U16G U17A G19A C27A
The nonsense suppression of the first is higher: 0.03 for the first, at most 0.026 for the second.

First: A13G A24U
Second: U16A U21G
The nonsense suppression of the first is lower: 0.0411 for the first, 0.752 for the second.

First: A14U G25C C27U
Second: A13U U16G
The nonsense suppression of the first is lower: at most 0.026 for the first, 0.819 for the second.

Going from A13U U16A to A13U U71A, the nonsense suppression falls from 0.837 to at most 0.026.

Going from A14G G26A G66C to A13G G85A, the nonsense suppression rises from at most 0.026 to 0.214.

G15C G28U A62C G86C and G15U G19A A54U A62G C79A cannot be ordered by nonsense suppression: at most 0.026 for the first, at most 0.026 for the second.

First: A14C U20G
Second: A13C U76A
The nonsense suppression of the first is lower: at most 0.026 for the first, 0.282 for the second.

Compared with A13U G59U C80G, A13U C75U is higher in nonsense suppression: at most 0.026 for the first, 1.22 for the second.

Going from A13U C75A to A14U G86C, the nonsense suppression falls from 0.866 to at most 0.026.

First: A14U G86A
Second: A13U U16G C82U
The nonsense suppression of the first is lower: at most 0.026 for the first, 0.377 for the second.

Going from A14G A87U to A13C U17G C75A, the nonsense suppression rises from at most 0.026 to 1.1.

Compared with U16C C83U, A13U G28C is lower in nonsense suppression: 0.5 for the first, 0.227 for the second.

U16C U76A A89U and G15C G25U cannot be ordered by nonsense suppression: at most 0.026 for the first, at most 0.026 for the second.

U16C C83G G86A A87G and A13G A33U U57A cannot be ordered by nonsense suppression: at most 0.026 for the first, at most 0.026 for the second.

Compared with U16G A54U, G15U U21A U55G is lower in nonsense suppression: 1.18 for the first, at most 0.026 for the second.

G15U U70G and G15U A23G U55G cannot be ordered by nonsense suppression: at most 0.026 for the first, at most 0.026 for the second.

Going from U16G G67A to A13U G69A, the nonsense suppression falls from 0.178 to 0.072.

Compared with A13U G69C, G15C C27G A31C is lower in nonsense suppression: 0.0304 for the first, at most 0.026 for the second.

First: A13U U57A
Second: U16G U22A
The nonsense suppression of the first is lower: 0.0273 for the first, 0.872 for the second.

First: A13G A87G
Second: G15A A31U U35C U76G C83U
The nonsense suppression of the first is higher: 0.14 for the first, at most 0.026 for the second.

Going from A14U G61C C79U to A13U G67A, the nonsense suppression rises from at most 0.026 to 0.0502.

Compared with G15C G19C, G15A A24C is higher in nonsense suppression: at most 0.026 for the first, 0.0467 for the second.

A14C C29U and A13G C82A cannot be ordered by nonsense suppression: at most 0.026 for the first, at most 0.026 for the second.

U16A G18U A24C U58G and A14G U16G C64U cannot be ordered by nonsense suppression: at most 0.026 for the first, at most 0.026 for the second.

A13U G15A G73U and A14G C64A G65A cannot be ordered by nonsense suppression: at most 0.026 for the first, at most 0.026 for the second.

U16G U17A and U16G U17C are the same in nonsense suppression: 1.05 for the first, 1.05 for the second.

G15C G67A showed a nonsense suppression of at most 0.026.
